Reference: ChEMBL document CHEMBL2412990, “Synthesis and pharmacological evaluation of new N-phenylpiperazine derivatives designed as homologues of the antipsychotic lead compound LASSBio-579” (Eur J Med Chem, 2013)
Active and inactive are the calls of the source. The calls are words filed in the database; no cut-off is given here.

What was measured:
D(2) dopamine receptor = D(2) dopamine receptor (Rattus norvegicus, UniProt P61169); experiment: Displacement of [3H]-YM-09151-2 from D2 receptor in rat brain striatal membranes after 60 mins by liquid scintillation counting; format: cell membranes, Membrane
D(4) dopamine receptor = target: T1, D(4) dopamine receptor (Homo sapiens, UniProt P21917); experiment: Displacement of [3H]-YM-09151-2 from human D4 receptor after 120 mins by liquid scintillation counting
T1 sequence (P21917 whole entry): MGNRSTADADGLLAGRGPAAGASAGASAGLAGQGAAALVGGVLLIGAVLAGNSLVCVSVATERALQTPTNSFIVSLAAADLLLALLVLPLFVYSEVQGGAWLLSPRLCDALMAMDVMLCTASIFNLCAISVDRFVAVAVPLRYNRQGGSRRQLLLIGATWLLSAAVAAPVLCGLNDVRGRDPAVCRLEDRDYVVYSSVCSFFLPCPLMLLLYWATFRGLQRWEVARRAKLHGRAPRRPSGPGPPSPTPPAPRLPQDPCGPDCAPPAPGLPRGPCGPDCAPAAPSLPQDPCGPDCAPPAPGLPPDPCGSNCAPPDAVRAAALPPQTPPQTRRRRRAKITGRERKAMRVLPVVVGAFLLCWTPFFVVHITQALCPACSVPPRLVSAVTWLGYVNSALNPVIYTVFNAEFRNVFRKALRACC

[1] = target: T2, 5-hydroxytryptamine receptor 1A (Rattus norvegicus, UniProt P19327); experiment: Displacement of [3H]-8-OH-DPAT from 5HT1A receptor in rat brain hippocampal membranes after 15 mins by liquid scintillation counting; format: cell membranes, Membrane
T2 sequence (P19327 whole entry): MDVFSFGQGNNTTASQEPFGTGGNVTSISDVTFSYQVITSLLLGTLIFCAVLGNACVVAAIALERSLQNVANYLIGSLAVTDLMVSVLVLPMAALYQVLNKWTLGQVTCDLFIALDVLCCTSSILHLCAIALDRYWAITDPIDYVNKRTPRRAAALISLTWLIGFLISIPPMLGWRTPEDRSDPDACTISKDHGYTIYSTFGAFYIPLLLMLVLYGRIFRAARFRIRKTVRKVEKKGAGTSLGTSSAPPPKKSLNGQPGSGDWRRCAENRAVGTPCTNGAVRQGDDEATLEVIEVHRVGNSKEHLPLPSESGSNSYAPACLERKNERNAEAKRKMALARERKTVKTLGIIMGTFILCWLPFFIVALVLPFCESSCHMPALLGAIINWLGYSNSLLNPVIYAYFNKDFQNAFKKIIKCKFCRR
How it was run: (§1)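 Hippocampal membranes, 40 µg protein, incubated with 1 nM [3H]-8-OH-DPAT at 37 °C for 15 min under yellow light. Buffer was 50 mM Tris-HCl pH 7.4 with 1 mM CaCl2, 1 mM MnCl2 and pargyline. Filters were soaked in 0.5% polyethyleneimine. IC50 came from nonlinear regression fitted with one or two sites. Ki by Cheng-Prusoff, using Kd from saturation experiments.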

[2] = target: Dopamine D2 receptor and Serotonin 2a receptor (D2 and 5HT2a) (Rattus norvegicus) (UniProt P61169+P14842); experiment: Selectivity ratio of Ki for dopamine D2 receptor in rat brain striatal membranes to Ki for 5HT2A receptor in rat brain cortical membranes; format: cell membranes; details: Membrane
[3] = target: 5-hydroxytryptamine receptor 2A (Rattus norvegicus) (UniProt P14842); experiment: Antagonist activity at 5HT2A receptor in rat brain cortical membranes assessed as inhibition of [3H]-ketanserin binding to receptor after 15 mins by competition assay in absence of GTP; format: cell membranes
How it was run: (§2)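 Rat cortical membranes, 150 µg protein, with 1 nM [3H]-ketanserin and 100 nM prazosin in 50 mM Tris-HCl pH 7.4, 37 °C, 15 min. Non-specific binding was defined with ketanserin. For the GTP shift, paired competition curves were run without and with guanylyl nucleotide (0.1 mM Gpp(NH)p or 1 mM GTP).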

[4] = target: T3, 5-hydroxytryptamine receptor 1A (Rattus norvegicus) (UniProt P19327); experiment: Partial agonist activity at 5HT1A receptor in rat brain hippocampal membranes assessed as inhibition of [3H]-8-OH-DPAT binding to receptor after 15 mins by competition assay; format: cell membranes
T3 sequence (whole entry): T2 sequence (P19327 whole entry)
How it was run: as §1, with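 “pargyline. Non-specific binding was defined with 5-HT.” for “pargyline.”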

Mus musculus [5] = experiment: Antipsychotic activity in ip dosed CF1 mouse assessed as prevention of apomorphine-induced climbing behaviour compound administered 30 mins prior apomorphine challenge measured 5 to 30 mins post challenge; format: functional, organism-based
How it was run: (§3)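 Adult male mice, 25–35 g, dosed i.p. at 10 ml/kg, then placed in wire-bar cages for 30 min. Apomorphine 4 mg/kg s.c. followed. Climbing was scored 0–4 for 1 min at 5, 10, 15, 20, 25 and 30 min; the climbing index is the sum of scores. n = 7–9. Analysed by one-way ANOVA with Newman-Keuls post hoc test.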

[6] = test system: Alpha-2 adrenergic receptor (Rattus norvegicus); experiment: Antagonist activity at alpha2 adrenoreceptor in rat brain cortical membranes assessed as inhibition of [3H]-RX821002 binding to receptor after 45 mins by competition assay in absence of GTP
[7] = target: 5-hydroxytryptamine receptor 2A (Rattus norvegicus) (UniProt P14842); experiment: Antagonist activity at 5HT2A receptor in rat brain cortical membranes assessed as inhibition of [3H]-ketanserin binding to receptor after 15 mins by competition assay in presence of GTP; format: cell membranes; how it was run: as §2
Mus musculus [8] = experiment: Antipsychotic activity in ip dosed CF1 mouse assessed as prevention of ketamine-induced hyperlocomotion compound administered 30 mins prior ketamine challenge measured for 20 mins post challenge; format: functional, organism-based
How it was run: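 Mice were pretreated (reference drug orally after 2 h fast; test compound i.p.) and placed in the arena centre. Ketamine 10 mg/kg s.c. was given 30 min later. A blinded observer counted total square crossings over 20 min in a dimly lit room. n = 7–8. Analysed by one-way ANOVA with Newman-Keuls post hoc test.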

[9] = test system: Alpha-2 adrenergic receptor (Rattus norvegicus); experiment: Antagonist activity at alpha2 adrenoreceptor in rat brain cortical membranes assessed as inhibition of [3H]-RX821002 binding to receptor after 45 mins by competition assay in presence of GTP
Mus musculus [10] = experiment: Toxicity in CF1 mouse assessed as effect on locomotor activity measuring number of crossings at 1 to 3 mg/kg, ip administered 30 mins prior ketamine challenge measured for 20 mins post challenge; format: organism-based; parameters: dose 1-3 mg/kg, route intraperitoneal; details: in vivo
Mus musculus [11] = experiment: Toxicity in CF1 mouse assessed as reduction in locomotor activity measuring number of crossings at 10 mg/kg, ip administered 30 mins prior ketamine challenge measured for 20 mins post challenge; format: organism-based; parameters: dose 10 mg/kg, route intraperitoneal; details: in vivo
Mus musculus [12] = experiment: Antipsychotic activity in CF1 mouse assessed as prevention of apomorphine-induced climbing behaviour at 0.1 to 10 mg/kg, ip administered 30 mins prior apomorphine challenge measured 5 to 30 mins post challenge; format: functional, organism-based; how it was run: as §3

D(2) dopamine receptor, sequence (P61169 whole entry): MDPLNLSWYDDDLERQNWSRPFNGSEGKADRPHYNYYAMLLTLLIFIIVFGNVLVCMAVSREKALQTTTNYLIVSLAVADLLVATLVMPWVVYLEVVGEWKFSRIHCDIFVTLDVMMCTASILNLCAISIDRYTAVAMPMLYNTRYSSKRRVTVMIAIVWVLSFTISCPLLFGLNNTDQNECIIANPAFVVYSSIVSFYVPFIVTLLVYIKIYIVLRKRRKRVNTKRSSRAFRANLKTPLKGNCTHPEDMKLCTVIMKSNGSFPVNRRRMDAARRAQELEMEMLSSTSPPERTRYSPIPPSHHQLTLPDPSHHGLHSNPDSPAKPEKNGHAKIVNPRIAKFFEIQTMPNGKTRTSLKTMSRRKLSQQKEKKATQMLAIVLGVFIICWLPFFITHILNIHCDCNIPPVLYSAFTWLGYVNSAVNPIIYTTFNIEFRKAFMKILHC
5-hydroxytryptamine receptor 2A (Rattus norvegicus), sequence (P14842 whole entry): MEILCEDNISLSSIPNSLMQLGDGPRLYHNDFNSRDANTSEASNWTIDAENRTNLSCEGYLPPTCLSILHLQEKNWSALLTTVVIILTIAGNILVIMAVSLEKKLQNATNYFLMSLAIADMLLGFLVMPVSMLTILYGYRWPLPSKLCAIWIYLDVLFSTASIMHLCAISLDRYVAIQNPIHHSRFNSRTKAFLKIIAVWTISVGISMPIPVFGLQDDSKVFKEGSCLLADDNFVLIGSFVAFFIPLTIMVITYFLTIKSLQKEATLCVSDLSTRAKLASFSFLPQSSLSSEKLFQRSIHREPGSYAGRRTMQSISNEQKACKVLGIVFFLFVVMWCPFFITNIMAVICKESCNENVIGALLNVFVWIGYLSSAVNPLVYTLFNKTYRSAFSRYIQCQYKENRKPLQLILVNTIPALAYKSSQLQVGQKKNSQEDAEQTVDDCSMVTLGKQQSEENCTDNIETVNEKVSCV
Dopamine D2 receptor and Serotonin 2a receptor (D2 and 5HT2a) (Rattus norvegicus), sequence (P14842 whole entry, looked up): as the sequence (P14842 whole entry) above
Dopamine D2 receptor and Serotonin 2a receptor (D2 and 5HT2a) (Rattus norvegicus), sequence (P61169 whole entry, looked up): as the sequence (P61169 whole entry) above

Compound	Ki (D(2) dopamine receptor) [nM]	Ki (D(4) dopamine receptor) [nM]	Ki [1] [nM]	Ratio Ki [2]	inhibition [3]	inhibition [4]	inhibition [6]	inhibition [7]	inhibition [9]	Activity (Mus musculus [5])	Activity (Mus musculus [8])	Activity (Mus musculus [10])	Activity (Mus musculus [11])	Activity (Mus musculus [12])
Clc1ccc(-n2cc(CCCN3CCN(c4ccccc4)CC3)cn2)cc1	680	330	180	–	–	–	–	–	–	–	–	–	–	–
Clc1ccc(-n2cc(CN3CCN(c4ccccc4)CC3)cn2)cc1	390	180	220	0.056	–	–	–	–	–	–	–	–	–	Active
Clc1ccc(-n2cc(COCCCN3CCN(c4ccccc4)CC3)cn2)cc1	790	1500	310	–	–	–	–	–	–	–	–	–	–	–

Continued by falling Ki (D(2) dopamine receptor), values first:

Ki (D(2) dopamine receptor) [nM]	Ki (D(4) dopamine receptor) [nM]	Ki [1] [nM]	Ratio Ki [2]	inhibition [3]	inhibition [4]	inhibition [6]	inhibition [7]	inhibition [9]	Compound	Activity (Mus musculus [5])	Activity (Mus musculus [8])	Activity (Mus musculus [10])	Activity (Mus musculus [11])	Activity (Mus musculus [12])
1900	100	110	–	–	–	–	–	–	Clc1ccc(-n2cc(COCCN3CCN(c4ccccc4)CC3)cn2)cc1	–	–	–	–	–
490	1180	160	–	–	–	–	–	–	Clc1ccc(-n2cc(CCCCCN3CCN(c4ccccc4)CC3)cn2)cc1	–	–	–	–	–
250	800	90	0.4	Active	Active	Active	Active	Active	Clc1ccc(-n2cc(CCCCN3CCN(c4ccccc4)CC3)cn2)cc1	Dose-dependent effect	Dose-dependent effect	Non-toxic	Toxic	–
